The values below come from ChEMBL document CHEMBL2169747, “Synthesis and biological properties of highly sequence-specific-alkylating N-methylpyrrole-N-methylimidazole polyamide conjugates” (J Med Chem, 2012).

Data set [1] deals with A549. Nature of the data set: Antitumor activity against human A549 cells xenografted in BALB/c-nu/nu mouse assessed as effect on tumor growth at 1.6 mg/kg, iv administered as liposomal conjugate for 14 days. The format is functional, organism-based. More on the design: dose 1.6 mg/kg. Summed up: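 Male BALB/c-nu/nu mice (5 weeks, 15−22 g) with subcutaneous right-subaxillary A549 or DU145 xenografts (3 × 10^6 cells/mouse), grouped by tumor size. Liposomes were made from a lipid film hydrated in water and bath-sonicated 2 h, giving 330 μg/mL conjugate in 17 mM lipid. A single 125 μL intravenous dose (41 μg/mouse) was given on day 0. Tumor size and weight were read every other day for 14 days. n = 5 or 6.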
(In general: A xenograft is tissue or cells of one species grown in another, often human tumour cells in immunodeficient mice.)

Data set [2] concerns Nucleic Acid. Nature of the data set: Induction of calf thymus DNA cleavage at 10 to 25 nM after 12 h by PAGE analysis. The following applies: in the assay text read “208-bp PCR fragment DNA” for “calf thymus DNA”. The format is nucleic-acid assay. The method in brief:
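5′-Texas Red-labeled 208 bp PCR fragments alkylated in 5.0 mM sodium phosphate (pH 7.0) with 10% DMF, room temperature, 12 h. Quenched with calf thymus DNA and heated 95 °C for 5 min under neutral conditions. Recovered DNA in formamide loading dye, heated 95 °C 20 min, then run on 6% denaturing polyacrylamide gel with 6.0 M urea at 1.5 kV, 40 °C.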

Data set [3] concerns A549. Nature of the data set: Downregulation of ACTG gene expression in human A549 cells at 26 nM after 12 hrs by microarray analysis relative to control. The data set is classed as functional. Summed up: (§1)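 A549 cells, 4 × 10^5 per 60 mm dish, were exposed to conjugate for 12 h in medium with 0.1% DMSO; vehicle control was 0.1% DMSO. Whole human genome (~25 000 genes) expression was profiled by microarray and expression compared with the control.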

Data set [4] deals with SK-N-SH. Put plainly: Cytotoxicity against human SK-N-SH cells assessed as cell growth inhibition after 48 hrs by microplate reader analysis. The format is functional, cell-based. Summed up:
(§2)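 Medium was RPMI-1640 for EBC-1, A549 and DU145, and DMEM for PC-3, SK-N-SH and K562. Both media had 10% heat-inactivated FBS plus penicillin/streptomycin; cells were kept at 37 °C, 5% CO2. Cells were seeded at 5000/well and given compound from DMSO stock (final 0.1% DMSO) for 48 h. Viability was read by WST-8 colorimetry, absorbance at 450 and 600 nm, and IC50 determined.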

Data set [5] can be described thus: Cytotoxicity against human EBC1 cells assessed as cell growth inhibition after 48 hrs by microplate reader analysis. The data set is classed as functional, cell-based. The settings on record: EBC-1, 48 h. The method in brief:
as §2

Data set [6] relates to A549. Put plainly: Antiangiogenic activity against human A549 cells. The data set is classed as functional, cell-based.
Data set [7] deals with DU-145. Nature of the data set: Cytotoxicity against human DU145 cells assessed as cell growth inhibition after 48 hrs by microplate reader analysis. The format is functional, cell-based. The following applies: DU-145, 48 h. The method in brief:
as §2

The test system of data set [8] is A549. Nature of the data set: Cytotoxicity against human A549 cells assessed as cell growth inhibition after 48 hrs by microplate reader analysis. The format is functional, cell-based. The following applies: A549, 48 h. Summed up:
as §2

Data set [9] concerns K562. Nature of the data set: Cytotoxicity against human K562 cells assessed as cell growth inhibition after 48 hrs by microplate reader analysis. The format is functional, cell-based. The settings on record: K562, 48 h. Summed up:
as §2

Data set [10] has as its system DU-145. Put plainly: Antiangiogenic activity against human DU145 cells. The data set is classed as functional, cell-based.
In data set [11] the test system is Mus musculus. Put plainly: Toxicity in BALB/c nu/nu mouse at 1.6 mg/kg, iv administered as liposomal conjugate for 14 days. More on the design: dose 1.6 mg/kg, route intravenous. The settings on record: in vivo, 336 h. The data set is classed as organism-based. Summed up:
(§3)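 Pre-test in male BALB/c-nu/nu mice without xenografts. Naked conjugate was dissolved in 100% DMSO and given ip at 0.50 mg/kg (12.5 μg/mouse). Liposomal conjugate (0.33 mg/mL in 17 mM lipid, hydrated with water and sonicated) was given iv at 1.6 mg/kg (41 μg/mouse), 125 μL single dose.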

Data set [12] deals with A549. Put plainly: Downregulation of HIST1H2AC gene expression in human A549 cells at 26 nM after 12 hrs by microarray analysis relative to control. The format is functional. Summed up: as §1
The test system of data set [13] is PC-3. Nature of the data set: Cytotoxicity against human PC3 cells assessed as cell growth inhibition after 48 hrs by microplate reader analysis. The data set is classed as functional, cell-based. The following applies: PC-3, 48 h. The method in brief: as §2
Data set [14] relates to Mus musculus. Nature of the data set: Toxicity in BALB/c nu/nu mouse at 0.50 mg/kg, ip for 14 days. The format is organism-based. More on the design: dose 0.5 mg/kg, route intraperitoneal. The following applies: in vivo, 0.5 mg/kg, 336 h. The method in brief:
as §3

In data set [15] the test system is A549. Put plainly: Upregulation of BTG2 gene expression in human A549 cells at 26 nM after 12 hrs by microarray analysis relative to control. The data set is classed as functional. The method in brief:
(§4)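 4 ×10^5 A549 cells seeded per 60 mm dish and treated 12 h with conjugate (21, 26, 34 or 100 nM) in medium; control medium contained 0.1% DMSO, with conjugates added as 0.1% DMSO solutions. Whole human genome (~25 000 genes) expression profiled by microarray against the DMSO control. A549 culture: RPMI-1640 with 10% heat-inactivated FBS, penicillin/streptomycin, 37 °C, 5% CO2.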

Data set [16] deals with A549. Nature of the data set: Downregulation of RABGAP1L gene expression in human A549 cells at 26 nM after 12 hrs by microarray analysis relative to control. The data set is classed as functional. The method in brief: (§5)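 A549 cells (RPMI-1640, 10% heat-inactivated FBS, penicillin/streptomycin, 37 °C, 5% CO2) seeded at 4 × 10^5 per 60 mm dish. Exposed 12 h to conjugate at 21, 26, 34 or 100 nM in medium with 0.1% DMSO, against 0.1% DMSO control. Whole-genome (~25 000 genes) expression profiled by microarray.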

For data set [17], the system named is DU-145. Nature of the data set: Antitumor activity against human DU145 cells xenografted in BALB/c-nu/nu mouse assessed as effect on tumor growth at 0.50 mg/kg, ip for 14 days. More on the design: dose 0.5 mg/kg. The format is functional, organism-based. The method in brief: (§6)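 Male BALB/c-nu/nu mice, 5 weeks old, 15−22 g. Cells were implanted subcutaneously in the right subaxillary region at 3 × 10^6 cells/mouse: 50 μL for A549, 100 μL for DU145, with HBSS and Matrigel used. Mice were grouped by tumor size. The naked conjugate was given intraperitoneally once on day 0 as 20 μL at 625 μg/mL in 100% DMSO (12.5 μg/mouse). Tumor size and weight were measured every other day for 14 days. n = 7 or 8.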

Data set [18] has as its system A549. Nature of the data set: Antitumor activity against human A549 cells xenografted in BALB/c-nu/nu mouse assessed as effect on tumor growth at 0.50 mg/kg, ip for 14 days. More on the design: dose 0.5 mg/kg. The data set is classed as functional, organism-based. Summed up: as §6
In data set [19] the test system is A549. Put plainly: Downregulation of HIST1H2AC gene expression in human A549 cells at 34 nM after 12 hrs by microarray analysis relative to control. The format is functional. The method in brief: as §1
Data set [20] has as its system A549. Nature of the data set: Downregulation of GTDC1 gene expression in human A549 cells at 34 nM after 12 hrs by microarray analysis relative to control. The format is functional. The method in brief: as §1
Data set [21] deals with A549. Put plainly: Upregulation of GADD45A gene expression in human A549 cells at 34 nM after 12 hrs by microarray analysis relative to control. The data set is classed as functional. The method in brief: as §4
Data set [22] relates to A549. Nature of the data set: Downregulation of PTPRK gene expression in human A549 cells at 34 nM after 12 hrs by microarray analysis relative to control. The data set is classed as functional. Summed up:
as §5

Data set [23] has as its system A549. Nature of the data set: Downregulation of OR1C1 gene expression in human A549 cells at 34 nM after 12 hrs by microarray analysis relative to control. The format is functional. Summed up:
as §5

Data set [24] has as its system A549. Put plainly: Downregulation of RABGAP1L gene expression in human A549 cells at 34 nM after 12 hrs by microarray analysis relative to control. The data set is classed as functional. The method in brief:
as §5

Data set [25] concerns A549. Nature of the data set: Downregulation of ACTG gene expression in human A549 cells at 34 nM after 12 hrs by microarray analysis relative to control. The data set is classed as functional. The method in brief:
as §1

SMILES strings stand for the structures. Active and inactive are the calls of the source. The calls are words filed in the database; no cut-off is given here.

As usually defined, the IC50 is the concentration that gives 50% inhibition. As to `CC(=O)Nc1cn(C)c(C(=O)Nc2cc(C(=O)Nc3cc(C(=O)NCCC(=O)Nc4cc(C(=O)NCCCC(=O)Nc5cc(C(=O)NCCC(=O)Nc6cn(C)c(C(=O)Nc7ccc8[nH]c(C(=O)N9CC(CCl)c%10c9cc(O)c9ccccc%109)cc8c7)n6)n(C)c5)n(C)c4)n(C)c3)n(C)c2)n1` (racemic), the outcome in data set [1], in data set [6], in [10], in data set [17] and in [18] was inactive. Also, the outcome in [2] was Active. Also, the “fold change (FC)” value amounted to 0.311 in [3], 0.362 in data set [12], 10.1 in [15] and 0.155 in [16]. Also, the IC50 in data set [4] is 19.1 nM; in data set [5], 60.3 nM; in [7] it was 6.03 nM; in data set [8], 25.7 nM; in data set [9], 9.12 nM; in data set [13], 12.6 nM. For the same molecule, the Activity result in [11] and in [14] was “Non-toxic” each time.
For `CC(=O)Nc1cn(C)c(C(=O)Nc2cn(C)c(C(=O)Nc3cc(C(=O)NCCC(=O)Nc4cc(C(=O)NCCCC(=O)Nc5cn(C)c(C(=O)NCCC(=O)Nc6cn(C)c(C(=O)Nc7ccc8[nH]c(C(=O)N9CC(CCl)c%10c9cc(O)c9ccccc%109)cc8c7)n6)n5)n(C)c4)n(C)c3)n2)n1` (racemic), the outcome in data set [1], in data set [6], in data set [10], in [17] and in data set [18] was inactive. For the same molecule, the outcome in [2] was Active. In addition, the “fold change (FC)” value in [19] is given as 0.329; in data set [20], 0.307; in data set [21], 5.9; in data set [22], 0.189; in data set [23], 0.324; in [24], 0.276. For the same molecule, the “fold change (FC)” value in [25] was 0.307. Besides, the IC50 was 40.7 nM in data set [4]; 170 nM in data set [5]; 6.31 nM in data set [7]; 33.9 nM in [8]; 11.5 nM in data set [9]; 19.1 nM in data set [13].
